In ChEMBL document CHEMBL1137710, “Synthesis and in vitro antitumor activity of new quinoxaline derivatives” (2009):

Columns and labels:
Type in all cases: functional
[1] = system: NCI-H460; experiment: Anticancer activity against human NCI-H460 cells assessed as cell growth at 100 uM after 48 hrs by sulforhodamine B assay; conditions: NCI-H460, 48 h, read-out: Activity
[2] = system: CCRF-CEM; experiment: Growth inhibition of human CCRF-CEM cells after 48 hrs by sulforhodamine B assay; conditions: for TGI: read-out: pTGI (converted)
How it was run: (§1)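 NCI 60-human-tumor-cell-line panel, with compounds tested over a 5-log dose range. Values are taken from dose-response curves as log10 molar concentrations: GI50 is 50% net growth inhibition, TGI is total growth inhibition, and LC50 is 50% net cell death.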

[3] = system: HL-60(TB); experiment: Growth inhibition of human HL-60(TB) cells after 48 hrs by sulforhodamine B assay; conditions: HL-60, 48 h; for TGI: read-out: pTGI (converted)
How it was run: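 Tested only on compounds active in a three-line prescreen, in the NCI 60-human-tumour-cell-line panel over a 5-log dose range. Values come from dose–response curves as log10 molar GI50, the concentration inhibiting 50% net cell growth. Log10 TGI (total growth inhibition) and log10 LC50 (50% net cell death) were derived too. Mean graph midpoints include insensitive lines at the highest concentration tested.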

[4] = system: K562; experiment: Growth inhibition of human K562 cells after 48 hrs by sulforhodamine B assay; conditions: K562, 48 h; for TGI: read-out: pTGI (converted); how it was run: as §1
[5] = system: HOP-62; experiment: Growth inhibition of human HOP62 cells after 48 hrs by sulforhodamine B assay; conditions: HOP-62, 48 h; for TGI: read-out: pTGI (converted); how it was run: as §1
[6] = system: HOP-92; experiment: Growth inhibition of human HOP92 cells after 48 hrs by sulforhodamine B assay; conditions: HOP-92, 48 h; for TGI: read-out: pTGI (converted); how it was run: as §1
[7] = system: NCI-H226; experiment: Growth inhibition of human NCI-H226 cells after 48 hrs by sulforhodamine B assay; conditions: NCI-H226, 48 h; how it was run: as §1
[8] = system: NCI-H322M; experiment: Growth inhibition of human NCI-H322M cells after 48 hrs by sulforhodamine B assay; conditions: for TGI: read-out: pTGI (converted); how it was run: as §1
[9] = system: NCI-H522; experiment: Growth inhibition of human NCI-H522 cells after 48 hrs by sulforhodamine B assay; conditions: NCI-H522, 48 h; for TGI: read-out: pTGI (converted); how it was run: as §1
[10] = system: HCT-15; experiment: Growth inhibition of human HCT15 cells after 48 hrs by sulforhodamine B assay; conditions: HCT-15, 48 h; for TGI: read-out: pTGI (converted); how it was run: as §1
[11] = system: HT-29; experiment: Growth inhibition of human HT-29 cells after 48 hrs by sulforhodamine B assay; conditions: HT-29, 48 h; for TGI: read-out: pTGI (converted); how it was run: as §1
[12] = system: SF-268; experiment: Growth inhibition of human SF268 cells after 48 hrs by sulforhodamine B assay; conditions: SF-268, 48 h; for TGI: read-out: pTGI (converted); how it was run: as §1
[13] = system: Malme-3M; experiment: Growth inhibition of human MALME-3M cells after 48 hrs by sulforhodamine B assay; conditions: for CC50: read-out: pLC50 (the source's name) (converted); for TGI: read-out: pTGI (converted); how it was run: as §1
[14] = system: SK-MEL-2; experiment: Growth inhibition of human SK-MEL-2 cells after 48 hrs by sulforhodamine B assay; conditions: SK-MEL-2, 48 h; for CC50: read-out: pLC50 (the source's name) (converted); for TGI: read-out: pTGI (converted); how it was run: as §1
[15] = system: SK-MEL-28; experiment: Growth inhibition of human SK-MEL-28 cells after 48 hrs by sulforhodamine B assay; conditions: SK-MEL-28, 48 h; for CC50: read-out: pLC50 (the source's name) (converted); for TGI: read-out: pTGI (converted); how it was run: as §1
[16] = system: SK-MEL-5; experiment: Growth inhibition of human SK-MEL-5 cells after 48 hrs by sulforhodamine B assay; conditions: SK-MEL-5, 48 h; for CC50: read-out: pLC50 (the source's name) (converted); for TGI: read-out: pTGI (converted); how it was run: as §1
[17] = system: UACC-257; experiment: Growth inhibition of human UACC257 cells after 48 hrs by sulforhodamine B assay; conditions: UACC-257, 48 h; for CC50: read-out: pLC50 (the source's name) (converted); for TGI: read-out: pTGI (converted)
How it was run: (§2)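 Run in the NCI 60-human-tumour-cell-line panel, tested over a 5-log dose range. Dose–response curves gave three values per cell line, each as a log10 molar concentration: GI50 (50% inhibition of net cell growth), TGI (total inhibition of net growth) and LC50 (50% net cell death). The mean graph midpoint is the arithmetic mean over all lines, with insensitive lines entered at the highest concentration tested.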

[18] = system: UACC-62; experiment: Growth inhibition of human UACC62 cells after 48 hrs by sulforhodamine B assay; conditions: UACC-62, 48 h; for CC50: read-out: pLC50 (the source's name) (converted); for TGI: read-out: pTGI (converted); how it was run: as §2
[19] = system: IGROV-1; experiment: Growth inhibition of human IGROV1 cells after 48 hrs by sulforhodamine B assay; conditions: IGROV-1, 48 h; for CC50: read-out: pLC50 (the source's name) (converted); for TGI: read-out: pTGI (converted); how it was run: as §1
[20] = system: OVCAR-3; experiment: Growth inhibition of human OVCAR-3 cells after 48 hrs by sulforhodamine B assay; conditions: OVCAR-3, 48 h; for CC50: read-out: pLC50 (the source's name) (converted); for TGI: read-out: pTGI (converted); how it was run: as §1
[21] = system: OVCAR-4; experiment: Growth inhibition of human OVCAR4 cells after 48 hrs by sulforhodamine B assay; conditions: OVCAR-4, 48 h; for CC50: read-out: pLC50 (the source's name) (converted); for TGI: read-out: pTGI (converted); how it was run: as §1
[22] = system: A498; experiment: Growth inhibition of human A498 cells after 48 hrs by sulforhodamine B assay; conditions: A498, 48 h; for CC50: read-out: pLC50 (the source's name) (converted); for TGI: read-out: pTGI (converted); how it was run: as §1
[23] = system: ACHN; experiment: Growth inhibition of human ACHN cells after 48 hrs by sulforhodamine B assay; conditions: for TGI: read-out: pTGI (converted)
[24] = system: SN12C; experiment: Growth inhibition of human SN12C cells after 48 hrs by sulforhodamine B assay; conditions: for CC50: read-out: pLC50 (the source's name) (converted); for TGI: read-out: pTGI (converted); how it was run: as §2
[25] = system: UO-31; experiment: Growth inhibition of human UO31 cells after 48 hrs by sulforhodamine B assay; conditions: UO-31, 48 h; for CC50: read-out: pLC50 (the source's name) (converted); for TGI: read-out: pTGI (converted); how it was run: as §2
[26] = system: T47D; experiment: Growth inhibition of human T47D cells after 48 hrs by sulforhodamine B assay; conditions: for CC50: read-out: pLC50 (the source's name) (converted); for TGI: read-out: pTGI (converted); how it was run: as §2
[27] = system: MCF7; experiment: Growth inhibition of human MCF7 cells after 48 hrs by sulforhodamine B assay; conditions: MCF7, 48 h; for CC50: read-out: pLC50 (the source's name) (converted); for TGI: read-out: pTGI (converted); how it was run: as §1
[28] = system: MOLT-4; experiment: Growth inhibition of human MOLT4 cells after 48 hrs by sulforhodamine B assay; conditions: MOLT-4, 48 h; how it was run: as §1
[29] = system: SF-539; experiment: Growth inhibition of human SF539 cells after 48 hrs by sulforhodamine B assay; conditions: SF-539, 48 h; how it was run: as §1

COc1cc(OC)cc(Oc2nc3cc(N)cc(N)c3nc2-c2ccccc2)c1
growth at 100 µM [1]: 2%
GI50 [2]: 1.95 µM
TGI [2]: 8.71 µM
GI50 [3]: 3.09 µM
TGI [3]: 25.7 µM
GI50 [4]: 3.8 µM
TGI [4]: 32.4 µM
GI50 [5]: 2.14 µM
TGI [5]: 12.9 µM
GI50 [6]: 1.35 µM
TGI [6]: 8.91 µM
GI50 [7]: 6.61 µM
TGI ([7]; read-out: pTGI (converted)): 42.7 µM
GI50 [8]: 2.24 µM
TGI [8]: 15.1 µM
GI50 [9]: 0.891 µM
TGI [9]: 4.27 µM
GI50 [10]: 2.04 µM
TGI [10]: 12.3 µM
GI50 [11]: 4.37 µM
TGI [11]: 17.8 µM
GI50 [12]: 1.74 µM
TGI [12]: 7.08 µM
GI50 [13]: 0.427 µM
CC50 [13]: 30.2 µM
TGI [13]: 5.13 µM
GI50 [14]: 2.29 µM
CC50 [14]: 38 µM
TGI [14]: 10.2 µM
GI50 [15]: 3.16 µM
CC50 [15]: 38.9 µM
TGI [15]: 15.5 µM
GI50 [16]: 1.91 µM
CC50 [16]: 24.5 µM
TGI [16]: 6.46 µM
GI50 [17]: 2.19 µM
CC50 [17]: 37.2 µM
TGI [17]: 12.3 µM
GI50 [18]: 4.07 µM
CC50 [18]: 47.9 µM
TGI [18]: 18.2 µM
GI50 [19]: 2.63 µM
CC50 [19]: 38 µM
TGI [19]: 12.3 µM
GI50 [20]: 2.24 µM
CC50 [20]: 55 µM
TGI [20]: 8.71 µM
GI50 [21]: 2.88 µM
CC50 [21]: 58.9 µM
TGI [21]: 16.2 µM
GI50 [22]: > 100 µM
CC50 [22]: > 100 µM
TGI [22]: > 100 µM
GI50 [23]: 14.8 µM
TGI [23]: 33.9 µM
GI50 [24]: 17 µM
CC50 [24]: 69.2 µM
TGI [24]: 34.7 µM
GI50 [25]: 11.5 µM
CC50 [25]: 72.4 µM
TGI [25]: 28.8 µM
GI50 [26]: 2.34 µM
CC50 [26]: 51.3 µM
TGI [26]: 9.12 µM
GI50 [27]: 1.7 µM
CC50 [27]: 14.5 µM
TGI [27]: 4.57 µM

COc1ccc(Oc2nc3cc(N)cc(N)c3nc2-c2ccccc2)cc1
growth at 100 µM [1]: -48%
GI50 [2]: 2.95 µM
LC50 [2]: > 100 µM
TGI [2]: 12.6 µM
GI50 [3]: 15.5 µM
LC50 [3]: > 100 µM
TGI [3]: > 100 µM
GI50 [4]: 26.3 µM
LC50 [4]: > 100 µM
TGI [4]: > 100 µM
GI50 [28]: 5.37 µM
LC50 [28]: > 100 µM
TGI ([28]; read-out: pTGI (converted)): 93.3 µM
GI50 [5]: 19.5 µM
LC50 [5]: 87.1 µM
TGI [5]: 40.7 µM
LC50 (50% net cell death) [6]: 77.6 µM
TGI [6]: 8.13 µM
GI50 [8]: > 100 µM
LC50 [8]: > 100 µM
TGI [8]: > 100 µM
GI50 [9]: 31.6 µM
LC50 [9]: > 100 µM
TGI [9]: > 100 µM
GI50 [10]: 52.5 µM
LC50 [10]: > 100 µM
TGI [10]: > 100 µM
GI50 [11]: 39.8 µM
LC50 [11]: > 100 µM
TGI [11]: > 100 µM
GI50 [12]: 20.9 µM
LC50 [12]: > 100 µM
TGI [12]: > 100 µM
GI50 [29]: 23.4 µM
LC50 [29]: > 100 µM
TGI ([29]; read-out: pTGI (converted)): 61.7 µM
GI50 [13]: 51.3 µM
CC50 [13]: > 100 µM
TGI [13]: > 100 µM
GI50 [14]: 25.1 µM
CC50 [14]: > 100 µM
TGI [14]: 87.1 µM
GI50 [15]: 19.5 µM
CC50 [15]: > 100 µM
TGI [15]: 49 µM
GI50 [16]: 44.7 µM
CC50 [16]: > 100 µM
TGI [16]: > 100 µM
GI50 [17]: > 100 µM
CC50 [17]: > 100 µM
TGI [17]: > 100 µM
GI50 [18]: 63.1 µM
CC50 [18]: > 100 µM
TGI [18]: > 100 µM
GI50 [19]: 25.1 µM
CC50 [19]: > 100 µM
TGI [19]: > 100 µM
GI50 [20]: 14.8 µM
CC50 [20]: > 100 µM
TGI [20]: 72.4 µM
GI50 [21]: 3.72 µM
CC50 [21]: > 100 µM
TGI [21]: 24.5 µM
GI50 [22]: 49 µM
CC50 [22]: > 100 µM
TGI [22]: > 100 µM
GI50 [23]: 36.3 µM
CC50 ([23]; read-out: pLC50 (the source's name) (converted)): > 100 µM
TGI [23]: > 100 µM
GI50 [24]: 50.1 µM
CC50 [24]: > 100 µM
TGI [24]: > 100 µM
GI50 [25]: 28.2 µM
CC50 [25]: > 100 µM
TGI [25]: > 100 µM
GI50 [26]: 15.1 µM
CC50 [26]: > 100 µM
TGI [26]: 97.7 µM
GI50 [27]: 47.9 µM
CC50 [27]: > 100 µM
TGI [27]: > 100 µM
